Screens: PubChem BioAssay, several laboratories
NadD inh: inhibitors of Staphylococcus aureus NadD | 360,000 compounds, 0.78% hits | purified NadD enzyme, colorimetric absorbance read-out | inhibition, % at 20 µM | AID 602399; in the data active = inhibition above about 26%
SENP1 inh: inhibitors of human SENP1 SUMO protease catalytic domain. inhibition, % at 10 µM. recombinant SENP1 catalytic domain, CyPet-SUMO1-YPet FRET cleavage. 360,000 compounds, 0.21% hits;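 active = inhibition at least 30% at 10 µM, raw YFP signal under a set limit, fluorescence ratio 0.5 to 1.5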;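 also: 0% = enzyme with DMSO and 100% = no enzyme wells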
Target sequence (Q9P0U3 419-644 limits assumed): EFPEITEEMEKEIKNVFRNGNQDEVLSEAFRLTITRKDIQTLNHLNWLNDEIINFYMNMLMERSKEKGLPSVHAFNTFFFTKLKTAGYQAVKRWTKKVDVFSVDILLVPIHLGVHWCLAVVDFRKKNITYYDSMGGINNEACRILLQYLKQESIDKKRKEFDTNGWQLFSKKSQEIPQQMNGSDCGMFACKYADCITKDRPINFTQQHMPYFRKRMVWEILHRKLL
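Test system: recombinant human SENP1 catalytic domain, His6-tagged / Medium: pH 8 Tris buffer with EDTA, NaCl, BME, BSA, NP40, catalase / Also added: SUMO1 FRET substrate flanked by Cypet and Ypet, 25 nM / Times: 50 min reaction at room temperature / Signal: FRET, CFP and YFP emission / Control set: no-enzyme low control and enzyme-plus-DMSO high control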
NR3A LBD binder: modulates the human NR3A ligand-binding domain | NR3A LBD differential scanning fluorimetry, Tm shift; 0% = protein alone, 100% = glycine-bound protein | AID 1259313 | Tm shift relative to glycine control, % at 25 µM | 340,000 compounds, 2.5% hits;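 active = melting temperature shift of at least 10% of the positive control shift, at one fixed dose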
ATG4B inh: blocks human ATG4B protease cleavage of LC3 substrate. ATG4B cleavage of LC3-PLA2, NBD-HPC fluorescence, 1 h. inhibition, % at 8.33 µM. 340,000 compounds, 0.51% hits. Q9Y4P1; in the data active = inhibition above about 40%
UCH37 DUB inh: inhibitors of human deubiquitinating enzyme UCH37; AID 588478; purified proteasome/UCH37, Ub-AMC cleavage fluorescence; inhibition, % (no concentration beside the values); 330,000 compounds, 0.33% hits; Q9Y5K5;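 active = mean inhibition over replicate wells above about 20%, limit read from the data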;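 also: 0% = compound-free wells with enzyme and 100% = wells lacking proteasome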
Target sequence (Q9Y5K5 whole entry, looked up): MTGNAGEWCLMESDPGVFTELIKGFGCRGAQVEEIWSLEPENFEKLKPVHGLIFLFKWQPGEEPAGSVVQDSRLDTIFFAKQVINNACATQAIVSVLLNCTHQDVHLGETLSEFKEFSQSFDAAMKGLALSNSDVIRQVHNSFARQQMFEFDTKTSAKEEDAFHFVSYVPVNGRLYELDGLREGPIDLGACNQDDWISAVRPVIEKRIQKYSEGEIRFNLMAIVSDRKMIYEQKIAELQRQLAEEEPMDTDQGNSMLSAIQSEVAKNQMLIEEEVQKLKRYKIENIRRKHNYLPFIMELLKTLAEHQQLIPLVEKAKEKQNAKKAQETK
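Reagent: Ub-AMC substrate; assay system: Proteasome-associated human UCH37 deubiquitinase; controls: no-proteasome and no-compound wells; read-out: % inhibition of Ub-AMC cleavage fluorescence; timing: 30 min preincubation with enzyme, 25 min cleavage at room temperature; signal: AMC fluorescence from Ub-AMC cleavage, excitation 355 nm, emission 460 nm; buffer or medium: Tris-HCl pH 7.4 plus ovalbumin, ATP-MgCl2, DTT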
* marks the source's active call; other numbers are inactive results; i = inactive; nt = no result given; ! = repeats disagree. The list is not random: actives were taken first. Their share in the collection is about 3.6%.

SMILES | NadD inh | SENP1 inh | NR3A LBD binder | ATG4B inh | UCH37 DUB inh
CON=C(C)C(Cc1ccc(Cl)nc1)Cc1ccc(Cl)nc1 | nt | nt | nt | nt | 6.0
Fc1cccc(F)c1C=NNC(=S)Nc1cccnc1 | nt | nt | nt | nt | 2.4
CCn1cc(Br)c(C(=O)Nc2ccc(F)c(Cl)c2)n1 | -2.6 | 1.4 | 15.2* | -5.7 | 2.1
CCn1ncc(C=NNC(=O)c2ccc3c(c2)OCO3)c1C | nt | nt | nt | nt | 4.3
CCn1cc(Br)c(C(=O)NC(=S)Nc2ccc(C(=O)OC)cc2)n1 | 0.7 | -1.0 | 12.2* | 4.2 | -2.3
CSCC[C@H](NC(=O)OC(C)(C)C)C(=O)NN=Cc1cc2ccc(C)cc2nc1Cl | nt | nt | nt | nt | -72.3
CC(=O)c1c(NCc2ccccc2)nc(=O)n(-c2ccccc2)c1C | -0.5 | -2.4 | -0.4 | -2.5 | 3.7
COc1ccc(C(=O)/C=C2\Sc3ccccc3N2C)cc1 | -7.2 | -127.2 | 6.1 | 4.2 | -61.6
Cc1ccc(S(=O)(=O)c2nnn3c2nc(NC2CCN(Cc4ccccc4)CC2)c2ccccc23)cc1C | 37.6* | -6.9 | 8.2 | -1.8 | -146.0
NNc1nc2c(Cl)c(Cl)ccc2s1 | 0.2 | 3.0 | 11.1* | -3.4 | 3.5
COc1cc(/C=C2\SC(=Nc3ccc(Cl)c(C(=O)O)c3)NC2=O)c(Br)c(Br)c1O | 69.6* | -27.6 | 12.9* | 33.6 | nt
CC(=O)OCCN1C(=O)c2cccnc2C1=O | -5.7 | 0.6 | 12.8* | 1.2 | 2.1
N#Cc1nc(-c2ccc(OCc3ccc(Cl)cc3)cc2)oc1N1CCC(C(N)=O)CC1 | -3.9 | 0.2 | 27.7* | -5.8 | -2.4
Cc1c(N=Cc2cccs2)c(=O)n(-c2ccccc2)n1C | 5.8 | 1.9 | 0.0 | 5.3 | 10.0
COC(=O)c1ccc(CN(c2ccc(C(=O)O)c(O)c2)S(=O)(=O)c2ccc(Cl)c([N+](=O)[O-])c2)cc1 | -2.3 | 0.2 | 21.5* | -1.2 | 2.7
CCOC(=O)c1sc(N/N=C/c2cc(Br)c(O)c(OC)c2)nc1C | 6.4 | -26.9 | 14.0* | -6.9 | nt
NS(=O)(=O)c1ccc2nc(NC(=O)Nc3ccc(F)cc3)sc2c1 | -3.5 | -5.7 | 23.2* | -22.9 | 2.1
NS(=O)(=O)c1ccc(Nc2nc(-c3ccc(O)cc3O)cs2)cc1 | -0.3 | -1.0 | 15.4* | -18.7 | 3.0
CN(C)S(=O)(=O)c1cccc(NC(=S)NC23CC4CC(CC(C4)C2)C3)c1 | -0.7 | 2.1 | 10.3* | -17.1 | 2.0
COc1ccc(/C=N\NS(=O)(=O)c2ccc(Cl)cc2)cc1COc1ccccc1[N+](=O)[O-] | 25.3 | 3.2 | 23.6* | -18.1 | nt
Cc1cc2c(=Cc3ccc(N(C)C)cc3)c3ccccc3n2[n+]1C | -1.6 | 41.1* | -0.3 | 14.0 | nt
ON=C1c2ccccc2-c2ccccc21 | -5.4 | 2.3 | 0.0 | -10.2 | 3.4
O=C(NN=Cc1ccco1)c1ccc(C(=O)NN=Cc2ccco2)o1 | nt | nt | nt | nt | 9.7
COc1ccc(C=Nn2c(C3CCCCC3)n[nH]c2=S)c(OC)c1 | nt | nt | nt | nt | 6.0
CC1=CC=CC2=NC(=NS(=O)(=O)c3ccc(F)cc3F)c3ccccc3CN12 | nt | nt | nt | nt | -0.3
SMILES | NadD inh | SENP1 inh | NR3A LBD binder | ATG4B inh | UCH37 DUB inh
Cc1cc(SCC(=O)N/N=C/c2ccc(O)c(O)c2)nc2ccccc12 | 7.2 | 2.5 | 5.9 | -9.8 | nt
CC1(C)Nc2ccccc2N(CCC(=O)N2CCOCC2)C1=O | 1.8 | 1.6 | 12.5* | -7.5 | 4.5
O=[N+]([O-])c1cccc(C=NNc2nnc(-c3ccccc3)c(-c3ccccc3)n2)c1 | nt | nt | nt | nt | 3.3
Nc1nonc1-n1nnc(C(=O)NN=Cc2ccc(O)cc2)c1COc1ccc(F)cc1 | nt | nt | nt | nt | 1.5
O=C(O)c1cccc(NS(=O)(=O)c2cc(S(=O)(=O)c3ccc(Cl)cc3)ccc2Cl)c1 | -2.3 | 3.9 | 15.5* | 11.6 | -0.1
O=C(CC1SC(=Nc2ccccc2)N(CCCCO)C1=O)NCc1ccccc1 (stereo not given) | -5.1 | 0.0 | 1.3 | -15.0 | 25.9*
CC1=NN(c2nc(-c3ccc(F)cc3)cs2)C(=O)C1 | 4.9 | 1.1 | 2.6 | -8.5 | 2.1
Cn1cc(C=NNc2ccccc2)c2ccccc21 | nt | nt | nt | nt | -51.1
O=C(N/N=C/c1cccc(O)c1)c1cc(-c2ccc3c(c2)OCO3)n[nH]1 | 2.2 | -0.3 | 31.6* | -10.1 | nt
COc1ccc(N=C2NC(=O)/C(=C/C=C/c3ccccc3)S2)cc1 | 27.1 | 2.1 | 14.3* | -9.3 | 9.6
O=C1NC(=Nc2ccccc2)S/C1=C\C=C\c1ccco1 | 29.0 | -30.8 | 10.7* | 31.6 | 5.4
Cc1ccc(C2(C)NC(=O)N(CC(=O)c3ccc4c(c3)OCCO4)C2=O)cc1 (stereo not given) | -1.8 | -5.0 | -1.6 | -4.4 | -1.5
CCOC(=O)C1=C(COC(=O)c2ccc([N+](=O)[O-])o2)NC(=O)NC1C (stereo not given) | -1.5 | -1.6 | 3.0 | -3.8 | 21.4*
Cc1c(Br)c(O)c(Br)c(O)c1/C=N/n1c(-c2ccccc2)n[nH]c1=S | 0.9 | 1.8 | nt | 68.5* | nt
O=C(O)c1cccc(N2C(=O)/C(=C/c3ccc(SCc4ccc(Cl)cc4)o3)SC2=S)c1 | 29.5 | 50.0 | 14.8* | 28.4 | 14.4
Cc1csc(SCC(=O)Nc2ccccn2)n1 | -1.4 | 2.5 | 2.8 | -7.5 | 3.1
O=C1/C(=C/c2cccc([N+](=O)[O-])c2)CCc2ccccc21 | -3.6 | 2.2 | 11.0* | 14.7 | 1.3
Cc1cccc2nc(-c3cccnc3)c(Nc3ccccc3)n12 | -0.5 | -0.3 | -1.6 | -5.1 | 4.7
O=C(Nc1ccccc1)c1ccc(-c2ccc(F)cc2)s1 | -4.9 | 1.9 | 21.6* | -2.0 | -29.3
COc1ccc(OCC(O)CNC(=O)c2ccc(OC)cc2)cc1 (stereo not given) | -0.2 | 1.7 | 30.6* | -10.7 | 0.5
Cc1ccc(NS(=O)(=O)c2ccc(NC(=O)c3ccc(-c4ccccc4)cc3)cc2)c(C)c1 | 19.0 | 1.4 | 10.1* | 5.2 | 1.8
Cc1ccc(OCC(=O)NN=Cc2ccc(C)o2)c(C)c1 | nt | nt | nt | nt | 3.2
CC(=O)Nc1nc(C)c(-c2csc(Nc3ccccn3)n2)s1 | -3.3 | 1.1 | 21.8* | -19.5 | -76.7
Cn1c(C(=O)NCc2ccco2)cc2c(=O)[nH]c3ccccc3c21 | 5.5 | 1.1 | 23.9* | -6.6 | 1.7
CCc1ccc(S(=O)(=O)/N=C2\C=C(NS(=O)(=O)c3ccccc3)C(=O)c3ccccc32)cc1 | 27.2 | 1.3 | 1.7 | -1.0 | 13.0
Cc1cc(N=CN(C)C)on1 | nt | nt | nt | nt | 3.7
NS(=O)(=O)c1ccc(NC(=S)NC(=O)c2ccc(Br)o2)cc1 | -2.7 | -31.7 | 5.1 | 8.7 | nt
O=[N+]([O-])c1ccc2nc(NS(=O)(=O)c3ccc(Cl)cc3)sc2c1 | -0.4 | -68.3 | 18.5* | 30.9 | 6.6
CC1CCCN(c2nc(-c3cccnc3)nc3scc(-c4ccccc4)c23)C1 (stereo not given) | 10.1 | -15.3 | 11.6* | -1.9 | -25.6
